Source: PubChem
OXTR potentiate: human OXTR potentiators, primary screen, fluorescence, CHO-OTR cells, Fluo-8 calcium; Oxytocin receptor (Homo sapiens), P30559; Fluo-8 calcium fluorescence, potentiator mode; 0% = oxytocin EC15, 100% = EC100; activation, % at 3 µM; actives 0.061% (n = 320,000); AID 2445, 2010;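 active means activation above that plate's cutoff, the mean activation of tested compounds plus 3 SD, cut at about 6.6% in these data, passing the limit was not always enough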
Target sequence (P30559 whole entry, looked up): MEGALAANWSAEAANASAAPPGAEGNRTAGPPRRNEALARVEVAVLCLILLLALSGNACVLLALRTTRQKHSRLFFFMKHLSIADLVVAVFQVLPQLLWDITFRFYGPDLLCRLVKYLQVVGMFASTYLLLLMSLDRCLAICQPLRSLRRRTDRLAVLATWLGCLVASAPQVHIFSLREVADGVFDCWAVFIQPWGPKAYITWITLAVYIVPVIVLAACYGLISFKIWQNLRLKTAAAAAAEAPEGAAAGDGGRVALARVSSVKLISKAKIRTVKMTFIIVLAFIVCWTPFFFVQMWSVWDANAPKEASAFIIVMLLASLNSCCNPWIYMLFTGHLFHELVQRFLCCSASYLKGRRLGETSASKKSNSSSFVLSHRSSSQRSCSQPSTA
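Replication – single well per compound, singlicate · Assay system – CHO cell line stably expressing human OTR · Timing – 6 min pre-incubation, 100 s read · Measure – normalized max/min fluorescence ratio, % activation · Doses – 3.0 µM, one dose · Detection – Fluo-8 calcium dye fluorescence · Probe or stimulus – oxytocin near EC15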
TRPN1 ag: zebrafish TRPN1 channel agonists, primary screen, cell-based, HEK293, calcium fluorescence | transient receptor potential cation channel N1 (TRPN1/NompC), Danio rerio | HEK293 zebrafish TRPN1-YFP, Fluo-8 calcium fluorescence; 100% = response to 87 µM carbachol | activation, % at 3 µM | actives 0.18% (n = 220,000) | AID 1424, 2008;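 active means activation above its plate's cutoff, the mean activation of test wells on that plate plus 3 SD, cut at about 19% in these data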
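System: zebrafish TRPN1-YFP in HEK293 cells / Dosing: 3 µM single point / Timing: dye loading 1 h at 37 °C, then 30 min room temperature / Signal: Fluo-8 calcium fluorescence, excitation 470-495 nm, emission 515-575 nm / Read-out basis: percent activation from peak over basal fluorescence ratio, control-normalized / Control set: high carbachol 87 µM, low DMSO alone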
TRPML3 agonist: human TRPML3 channel agonists, primary screen, cell-based, HEK293 TRPML3-YFP, Fluo-8 calcium fluorescence, 3 µM. Mucolipin-3 (Homo sapiens), Q8TDD5. AID 1448, 2008. 100% = the carbachol control signal. actives 0.29% (n = 220,000). activation, % at 3 µM;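 active means activation above its plate's cutoff, the mean activation of the plate's test wells plus 3 SD, cut at about 12% in these data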
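Material: HEK293 cells stably carrying human TRPML3-YFP; compound dosing: single dose, 3 µM final nominal compound, 0.3% DMSO final; incubation: 1-h 37 °C dye load, 5-s basal, 120-s post-compound reads; technique: Fluo-8 intracellular calcium fluorescence, excitation 470-495 nm, emission 515-575 nm; read-out basis: percent activation from peak-to-basal fluorescence ratio, scaled between DMSO and carbachol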
OXTR ag: human OXTR agonists, primary screen, fluorescence, CHO-OTR cells, Fluo-8 calcium; Oxytocin receptor (Homo sapiens), P30559; Fluo-8 calcium fluorescence; normalized: DMSO 0%, oxytocin 100%; activation, % at 3 µM; actives 0.32% (n = 320,000); AID 2435, 2010;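 active means activation above the mean of all tested compounds plus 3 SD, cutoff set per screening run, cut at about 20% in these data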;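 further: peak over basal fluorescence ratio from a 100 s FLIPR kinetic read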
V1R ag counter: agonists of human V1a receptor, primary screen, counter-screen for OXTR agonist project, fluorescence, CHO-V1R cells | Fluo-8 calcium fluorescence, agonist mode; 0% DMSO, 100% 3 nM vasopressin | actives 0.25% (n = 320,000) | Vasopressin V1a receptor (Homo sapiens), P37288 | AID 2797, 2010 | activation, % at 3 µM;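 active means activation above the mean activation of all tested compounds plus 3 SD, per screening run, cut at about 20% in these data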;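 further: signal is peak over basal fluorescence ratio across a 100 second FLIPR read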
Large screens that a line does not name were inactive; ! = not confirmed by another sample. Most compounds without a hit are left out; they make up all but 0.58% or so of the library.

Cc1ccc(C(=O)NNC(=O)c2cccc(C)c2)cc1	none
COc1ccc(C2CC(c3cccs3)=NN2c2ccc(C=O)cc2)cc1 (stereo not given)	TRPN1 ag 29.3, TRPML3 agonist 17.4, OXTR ag 24.5, V1R ag counter 27.6
O=C1/C(=C/c2ccc(O)c(O)c2)SC(=S)N1Nc1ccccc1	none (no result: OXTR potentiate, OXTR ag, V1R ag counter)
Cc1ccc(CSC(Nc2ccc(F)cc2)=C(C#N)C#N)cc1	TRPN1 ag 25.3, TRPML3 agonist 14.9
CCN(CC)c1ccc2c(Cl)c(Br)c(=O)oc2c1	OXTR ag 62.5, V1R ag counter 85.3
CCOc1ccc(-c2c(C(=O)N/N=C(\C)c3ccco3)nnn2-c2nonc2N)cc1	OXTR ag 25.8, V1R ag counter 23.1 (no result: TRPN1 ag, TRPML3 agonist)
N#Cc1ccc(NC(=O)Nc2ccc(Cl)cc2)cc1	TRPN1 ag 22, TRPML3 agonist 15
COC(=O)[C@@H](NC(=O)c1cc(COc2cncc(Cl)c2)on1)c1ccccc1	none (no result: TRPN1 ag, TRPML3 agonist)
Oc1c(C=C2N=c3ccccc3=N2)sc(=S)n1-c1ccccc1	none
CCn1c(SCC(=O)N(C)C)nc2cc(S(=O)(=O)N3CCCCC3)ccc21	none (no result: TRPN1 ag, TRPML3 agonist)
Nc1nc2ccccc2n1CCOc1ccc(Cl)cc1	none (no result: TRPN1 ag, TRPML3 agonist)
O=C(NCCO)C1(c2ccccc2)CCCC1	none
Cc1cc(C(=O)COC(=O)c2ccc(N)c([N+](=O)[O-])c2)c(C)n1Cc1ccc2c(c1)OCO2	none
C=C(C)CN(CC)C(=O)COc1ccc(S(=O)(=O)Nc2ccc(OC)cc2)cc1	OXTR ag 29, V1R ag counter 24
CCOC(=O)c1sc(C)c2c(=O)n(CC)nnc12	none
Cc1nn(C)c(C)c1N1C(=O)c2cccc3c(N)ccc(c23)C1=O	TRPN1 ag 131, TRPML3 agonist 93, OXTR ag 108, V1R ag counter 128
COc1cc(/C=C/C(=O)OCC(=O)Nc2ccc([N+](=O)[O-])cc2)ccc1O	OXTR ag 21.4, V1R ag counter 30.0
CCCCn1cnc2c(c(-c3ccccc3)c(-c3ccccc3)n2Cc2ccco2)c1=N	none
O=C(O)c1ccc(-c2ccc(/C=N/Nc3ccc([N+](=O)[O-])cc3)o2)cc1	TRPN1 ag 39, TRPML3 agonist 24, OXTR ag 51, V1R ag counter 65
CCOC(=O)C1(CC2CCCCO2)CCN(Cc2cc3ccccc3[nH]2)CC1 (stereo not given)	TRPN1 ag 30.0, TRPML3 agonist 23.9, OXTR ag 31.3, V1R ag counter 27.7
O=S(=O)([O-])CCC[n+]1c(/C=C\Nc2ccccc2)oc2ccc(-c3ccccc3)cc21	TRPN1 ag 119.0, TRPML3 agonist 25.0 (no result: OXTR potentiate, OXTR ag, V1R ag counter)
O=C(c1ccc(NC(=S)NCc2ccc(Cl)cc2)cc1)N1CCCCC1	OXTR ag 21, V1R ag counter 21
CCOC(=O)N1CCN(CC(O)COc2ccccc2C(C)(C)C)CC1 (stereo not given)	none
CCN(CCn1cccn1)C(=O)CCc1nnc(CCCc2ccccc2)o1	TRPN1 ag 44, TRPML3 agonist 26
Cc1nnc(SCC(=O)c2cc(C)n(-c3ccc4c(c3)OCO4)c2C)s1	TRPN1 ag 27.3, TRPML3 agonist 16.8
O=[N+]([O-])c1ccc(N/N=C/c2c[nH]c3ccccc23)cc1	OXTR ag 25, V1R ag counter 24
CCN1/C(=C/c2ccc3cccc(C)c3[n+]2CC)Sc2ccccc21	TRPN1 ag 31.6, TRPML3 agonist 17.7
Cc1ccc(/C=C2\CCC3=C2OC(N)=C(C#N)C3c2ccc(C)cc2)cc1 (stereo not given)	OXTR ag 23.3, V1R ag counter 42.8
